Entries after “also recorded” stand apart in the source; their conditions may differ.
Columns and labels:
HeLa cells = experiment: Cell viability / cytotoxicity; assay type: cell-based; settings: for Light-induced cytotoxicity: during FRET analysis
In short: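 HeLa seeded at 2 × 10⁵ cells per ml. Test compound at 20 μM final for 2, 4, 6, 8 or 12 h at 37 °C. WST-8 then added (10% v/v final) for 2 h at 37 °C; absorbance read at 450 nm.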

PAK1^T423E [1] = molecular target: T1, PAK1^T423E (Homo sapiens, UniProt Q13153, T423E); experiment: In vitro PAK1 assay with active PAK1; assay type: biochemical; settings: 0.5 h; 40 μM in Figure 3c
T1 sequence (Q13153 whole entry T423E): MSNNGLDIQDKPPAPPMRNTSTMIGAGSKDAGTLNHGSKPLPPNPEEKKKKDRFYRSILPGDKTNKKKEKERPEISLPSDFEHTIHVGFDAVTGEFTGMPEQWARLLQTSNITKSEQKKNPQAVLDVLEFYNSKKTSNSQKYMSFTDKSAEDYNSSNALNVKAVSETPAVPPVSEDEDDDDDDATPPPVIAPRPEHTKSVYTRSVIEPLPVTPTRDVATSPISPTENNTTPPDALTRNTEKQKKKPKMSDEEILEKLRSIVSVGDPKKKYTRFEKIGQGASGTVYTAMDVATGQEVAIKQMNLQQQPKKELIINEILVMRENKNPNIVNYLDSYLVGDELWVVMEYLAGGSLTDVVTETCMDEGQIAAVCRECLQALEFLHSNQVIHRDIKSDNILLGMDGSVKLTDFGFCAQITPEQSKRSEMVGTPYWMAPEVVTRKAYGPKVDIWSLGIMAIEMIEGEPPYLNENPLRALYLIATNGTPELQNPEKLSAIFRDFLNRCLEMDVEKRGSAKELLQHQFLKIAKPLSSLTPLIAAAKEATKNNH
In short: (§1)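 Preincubated with test compound or DMSO 0.5 h, 30 °C, then 5 μCi [γ-³²P]ATP 0.5 h, 30 °C. 15% SDS-PAGE; MBP phosphorylation read by autoradiography; total MBP immunoblot as loading control; ≥3 experiments.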

[2] = molecular target: YFP-PBD and CFP-V12Cdc42 fusion proteins in HeLa cells (Homo sapiens, UniProt Q13153); experiment: FRET analysis of V12Cdc42–PBD interaction in cells; assay type: cell-based; settings: 20 μM, 1.5 h
Sequence of YFP-PBD and CFP-V12Cdc42 fusion proteins in HeLa cells (Q13153 67-150): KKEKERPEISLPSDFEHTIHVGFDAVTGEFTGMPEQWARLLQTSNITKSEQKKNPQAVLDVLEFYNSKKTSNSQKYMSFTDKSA
In short: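 HeLa on poly-L-lysine-coated coverslips transfected with YFP-PBD and CFP-V12Cdc42 plasmids. At 12 h post-transfection, DMSO or 20 μM test compound applied and imaged over 1.5 h (ex 433 nm; em 475 nm CFP, 530 nm FRET). Background-subtracted FRET/CFP ratio used as efficiency, normalised to time zero = 1; 16 cells per compound.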

[3] = molecular target: PAK1^T423E/LL (H83L/H86L) (Homo sapiens, UniProt Q13153, H83L/H86L/T423E); experiment: In vitro kinase assay with LL mutant of active PAK1; assay type: biochemical; settings: 40 μM, 0.5 h
Sequence of PAK1^T423E/LL (H83L/H86L) (Q13153 whole entry H83L/H86L/T423E): as the sequence (Q13153 whole entry T423E) above, with H83L, H86L counted along it
In short: as §1

PBD of PAK1 (Wt-PBD) = PBD of PAK1 (Wt-PBD) (Homo sapiens, UniProt Q13153); experiment: SPR binding to immobilized GST-PBD; settings: Kd for the compound–PBD interaction, 25 °C, 1:1 Langmuir model
Sequence of PBD of PAK1 (Wt-PBD) (Q13153 67-150): as the sequence (Q13153 67-150) above
In short: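 GST (reference) and wild-type GST-PBD amine-coupled to CM5 chips at about 10 000 RU. Runs at 25 °C in 10 mM HEPES, 150 mM NaCl, 0.005% P20, 0.4% DMSO, pH 7.4. Test compound injected at 12.5, 25, 50 or 100 μM, 20 μl min⁻¹. Kd taken as kd/ka from a 1:1 Langmuir fit. At least three independent experiments.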

[4] = molecular target: myc-PAK3 (pT421) in HeLa cells (Homo sapiens, UniProt O75914); experiment: Sorbitol-induced PAK3 autophosphorylation in cells; assay type: cell-based; settings: 20 μM for 2 h, then 0.4 M sorbitol
Sequence of myc-PAK3 (pT421) in HeLa cells (O75914 1-544 isoform O75914-2): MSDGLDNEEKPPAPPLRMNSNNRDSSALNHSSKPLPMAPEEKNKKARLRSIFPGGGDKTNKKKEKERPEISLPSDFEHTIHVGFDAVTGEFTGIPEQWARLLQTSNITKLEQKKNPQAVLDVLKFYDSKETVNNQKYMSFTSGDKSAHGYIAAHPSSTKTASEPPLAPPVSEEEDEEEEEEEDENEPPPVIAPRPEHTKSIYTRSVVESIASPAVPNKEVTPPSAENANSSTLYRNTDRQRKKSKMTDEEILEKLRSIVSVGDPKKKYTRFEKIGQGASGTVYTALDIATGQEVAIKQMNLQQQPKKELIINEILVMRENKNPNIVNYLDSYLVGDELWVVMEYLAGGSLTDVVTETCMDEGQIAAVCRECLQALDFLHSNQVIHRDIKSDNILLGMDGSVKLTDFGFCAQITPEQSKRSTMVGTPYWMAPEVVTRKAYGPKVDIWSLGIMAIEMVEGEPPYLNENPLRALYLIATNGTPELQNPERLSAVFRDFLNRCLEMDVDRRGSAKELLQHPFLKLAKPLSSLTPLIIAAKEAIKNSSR
In short: (§2)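 HeLa transfected (Lipofectamine, 24 h) with 2 μg myc-PAK1 or myc-PAK3 cDNA. Cells exposed to test compound 2 h, then 0.4 M sorbitol 0.5 h; lysed in HEPES/Triton buffer with NaF and vanadate. Immunoblotted with anti-phospho-group I PAK antibody (PAK1 T423; PAK3 T421); myc-PAK levels by anti-Myc; chemiluminescent detection; ≥3 experiments.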

[5] = tested on: R1K3 (PAK1 CD replaced by PAK3 CD) in HeLa cells; experiment: CD-swapping experiment, R1K3; assay type: cell-based; settings: 20 μM for 2 h, then 0.4 M sorbitol
pMEK1^S298 in 293T cells = experiment: MEK1 S298 phosphorylation downstream of PAK1; assay type: cell-based; settings: 293T cells with myc-PAK1 and GFP-V12Cdc42, 20 μM, 2 h
In short: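 293T co-transfected with myc-PAK1 and GFP-V12Cdc42. After 24 h, test compound at 20 μM for 2 h. Lysates immunoblotted for pPAK1 T423 and pMEK S298; expressed proteins checked with anti-Myc and anti-GFP. Membranes blocked in 3% BSA/TBS-T, primary antibody 1 h RT, HRP secondary, chemiluminescence. At least three independent experiments.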

full-length PAK3 = full-length PAK3 (Homo sapiens, UniProt O75914); experiment: In vitro inhibition of PAK family members, PAK3; assay type: biochemical; settings: 40 μM, with Cdc42•GTP
Sequence of full-length PAK3 (O75914 1-544 isoform O75914-2): as above

PBD-LL (H83L/H86L) = PBD-LL (H83L/H86L) (Homo sapiens, UniProt Q13153, H83L/H86L); experiment: SPR binding to mutated PBD; settings: 100 μM compound
Sequence of PBD-LL (H83L/H86L) (Q13153 67-150 H83L/H86L): as the sequence (Q13153 67-150) above, with H17L, H20L counted along it
In short: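 GST-tagged wild-type or H83L/H86L PAK1 PBD was expressed in E. coli, purified on glutathione-Sepharose, and amine-coupled to CM5 chips (~10 000 RU), with GST as control. Test compound (100 μM) was flowed at 20 μl min⁻¹, 25 °C, in 10 mM HEPES, 150 mM NaCl, 0.005% P20, 0.4% DMSO, pH 7.4. Sensorgrams were representative of ≥3 independent experiments.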

full-length PAK1 = full-length PAK1 (Homo sapiens, UniProt Q13153); experiment: In vitro inhibition of PAK family members, PAK1; assay type: biochemical; settings: 40 μM, with Cdc42•GTP
Sequence of full-length PAK1 (Q13153 whole entry): as the sequence (Q13153 whole entry T423E) above, with E423T counted along it

[6] = molecular target: myc-PAK1 (pT423) in HeLa cells (Homo sapiens, UniProt Q13153); experiment: Sorbitol-induced PAK1 autophosphorylation in cells; assay type: cell-based; settings: 20 μM for 2 h, then 0.4 M sorbitol
Sequence of myc-PAK1 (pT423) in HeLa cells (Q13153 whole entry): as the sequence (Q13153 whole entry T423E) above, with E423T counted along it
In short: as §2

[7] = molecular target: Cdc42–PBD interaction (PBD of PAK1) (Homo sapiens, UniProt Q13153); experiment: ELISA of the Cdc42–PBD interaction; assay type: binding
Sequence of Cdc42–PBD interaction (PBD of PAK1) (Q13153 67-150): as the sequence (Q13153 67-150) above
In short: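 Wells coated overnight at 4 °C with His-tagged PAK1 PBD (1 μg ml⁻¹) in carbonate–bicarbonate buffer, pH 9.6; TBS-T washes. GST-Cdc42 loaded with GTPγS (0.5 h, RT), then GST-Cdc42(GTPγS) (100 ng ml⁻¹) with test compound for 0.5 h RT and 1 h 37 °C. Bound Cdc42 detected with HRP-anti-GST (200 ng ml⁻¹, 1 h, 37 °C) and ABTS (pH 5.6, 15–30 min); stopped with 1% SDS; A405.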

Cdc42–PBD interaction = Cdc42–PBD interaction (Homo sapiens, UniProt Q13153); experiment: SPR of Cdc42•GTP binding to immobilized PBD in presence of compound; settings: 10 µM compound
Sequence of Cdc42–PBD interaction (Q13153 67-150): as above

Wt-PAK1 (full-length) = settings: reported; ref [11], [12]; cited from earlier work
PAK1^T423E [8] = molecular target: T1, PAK1^T423E; settings: reported; ref [11], [12]; cited from earlier work

Row | Inhibition of full-length PAK1 (MBP phosphorylation) (full-length PAK1) | Inhibitory activity on the Cdc42–PBD interaction [7] | Structure (SMILES) | Kd (PBD of PAK1 (Wt-PBD)) | Inhibition of sorbitol-activated R1K3 [5] | Binding affinity to PBD-LL compared with Wt-PBD (PBD-LL (H83L/H86L)) | PAK1 autophosphorylation (pT423) [6] | Light-induced cytotoxicity (HeLa cells) | Interference with the Cdc42–PBD interaction (Cdc42–PBD interaction) | further results
1 | – | high inhibitory activities | COC(=O)C1=CC(=O)c2ccccc2C1=O [compound 8, 2-methoxycarbonyl-1,4-naphthoquinone] | < 7 µM | – | significantly reduced (to approximately half of those for Wt-PBD binding) | – | – | – | –
2 | selective inhibition of PAK1 | high inhibitory activities | O=C1C=C(Br)C(=O)c2ccccc21 [compound 13, 2-Bromo-1,4-NQ] | – | – | – | only weakly suppressed | light-induced cytotoxicity | effectively interfered with the Cdc42–PBD interaction | –
3 | – | – | Oc1ccc2ccccc2c1SSc1c(O)ccc2ccccc12 [IPA-3, 2,2′-dihydroxy-1,10-dinaphthyldisulfide] | – | – | – | – | – | – | Inhibition of Cdc42-dependent activation of wild-type group I PAKs (Wt-PAK1 (full-length)): effectively inhibit; Susceptibility of PAK1^T423E to inhibition (PAK1^T423E [8]): not susceptible to inhibition
4 | selective inhibition of PAK1 | high inhibitory activities | O=C1C=C(Cl)C(=O)c2ccccc21 [compound 14, 2-Chloro-1,4-NQ] | – | almost completely inhibited | – | greatly suppressed; also recorded: almost completely inhibited | light-induced cytotoxicity | effectively interfered with the Cdc42–PBD interaction | –

Row | Structure (SMILES) | Inhibition of full-length PAK1 (MBP phosphorylation) (full-length PAK1) | Inhibitory activity on the Cdc42–PBD interaction [7] | Kd (PBD of PAK1 (Wt-PBD)) | Inhibition of sorbitol-activated R1K3 [5] | Binding affinity to PBD-LL compared with Wt-PBD (PBD-LL (H83L/H86L)) | PAK1 autophosphorylation (pT423) [6] | Light-induced cytotoxicity (HeLa cells) | Interference with the Cdc42–PBD interaction (Cdc42–PBD interaction) | further results
5 | O=C1C=CC(=O)c2ccccc21 [compound 7, 1,4-naphthoquinone] | suppressed the activities of both PAK1 and PAK3 to a similar degree | – | < 7 µM | almost completely inhibited | significantly reduced (to approximately half of those for Wt-PBD binding) | greatly suppressed; also recorded: almost completely inhibited | – | – | Cytotoxicity (HeLa cells; HeLa cells, 20 μM): no significant cytotoxicity; MBP phosphorylation by PAK1^T423E (PAK1^T423E [1]): markedly suppressed; FRET efficiency [2]: decreased; Inhibitory effect on PAK1^T423E/LL [3]: little inhibitory effect; PAK3 autophosphorylation (pT421) [4]: greatly suppressed; also recorded: specifically inhibited; pMEK1^S298 levels (pMEK1^S298 in 293T cells): markedly decreased; Inhibition of full-length PAK3 (MBP phosphorylation) (full-length PAK3): suppressed the activities of both PAK1 and PAK3 to a similar degree
